Measurements from ChEMBL document CHEMBL3045292, “Synthesis and herbicidal activity of 2-(7-fluoro-3-oxo- 3,4-dihydro-2H-benzo[b][1,4]oxazin-6-yl)isoindoline-1,3-diones” (J Agric Food Chem, 2005).

Assays:
[1] = Phytotoxicity against Zea mays (maize) assessed as growth inhibition at 30 g/ha post-emergence treatment measured after 15 days by crop-selectivity assay; assay type: organism-based; conditions: in vivo, read-out: GI
Summary of the method: (§1)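 Compounds were formulated as 100 g/L emulsifiable concentrates, with DMF as solvent and Tween-80 as emulsifier, then diluted in water to the required rate. They were sprayed on pot-grown plants in a greenhouse, in clay soil (pH 6.5, 1.6% organic matter, 37.3% clay, CEC 12.1 cmol/kg). Untreated and DMF-treated plants served as controls. Percent growth inhibition was scored visually 15 days after treatment.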

[2] = Phytotoxicity against Oryza sativa (rice) assessed as growth inhibition at 30 g/ha post-emergence treatment measured after 15 days by crop-selectivity assay; assay type: organism-based; conditions: in vivo, read-out: GI
[3] = Phytotoxicity against Brassica rapa subsp. oleifera assessed as growth inhibition at 30 g/ha post-emergence treatment measured after 15 days by crop-selectivity assay; assay type: organism-based; conditions: in vivo, read-out: GI
[4] = Phytotoxicity against Brassica rapa subsp. oleifera assessed as growth inhibition at 7.5 g/ha post-emergence treatment measured after 15 days by crop-selectivity assay; assay type: organism-based; conditions: in vivo, read-out: GI
[5] = Phytotoxicity against Glycine max (soybean) assessed as growth inhibition at 7.5 g/ha post-emergence treatment measured after 15 days by crop-selectivity assay; assay type: organism-based; conditions: in vivo, read-out: GI
[6] = Phytotoxicity against Gossypium (cotton) assessed as growth inhibition at 7.5 g/ha post-emergence treatment measured after 15 days by crop-selectivity assay; assay type: organism-based; conditions: in vivo, read-out: GI
[7] = Phytotoxicity against Triticum aestivum (wheat) assessed as growth inhibition at 150 g/ha pre-emergence treatment measured after 15 days by crop-selectivity assay; assay type: organism-based; conditions: in vivo, read-out: GI
[8] = Phytotoxicity against Oryza sativa (rice) assessed as growth inhibition at 150 g/ha pre-emergence treatment measured after 15 days by crop-selectivity assay; assay type: organism-based; conditions: in vivo, read-out: GI
[9] = Phytotoxicity against Brassica rapa subsp. oleifera assessed as growth inhibition at 150 g/ha pre-emergence treatment measured after 15 days by crop-selectivity assay; assay type: organism-based; conditions: in vivo, read-out: GI
[10] = tested on: Gossypium; assay: Phytotoxicity against Gossypium (cotton) assessed as growth inhibition at 150 g/ha pre-emergence treatment measured after 15 days by crop-selectivity assay; assay type: organism-based; conditions: in vivo, other, 360 h
[11] = Phytotoxicity against Triticum aestivum (wheat) assessed as growth inhibition at 75 g/ha pre-emergence treatment measured after 15 days by crop-selectivity assay; assay type: organism-based; conditions: in vivo, read-out: GI; summary of the method: as §1
[12] = Phytotoxicity against Brassica rapa subsp. oleifera assessed as growth inhibition at 75 g/ha pre-emergence treatment measured after 15 days by crop-selectivity assay; assay type: organism-based; conditions: in vivo, read-out: GI
[13] = tested on: Gossypium; assay: Phytotoxicity against Gossypium (cotton) assessed as growth inhibition at 75 g/ha pre-emergence treatment measured after 15 days by crop-selectivity assay; assay type: organism-based; conditions: in vivo, other, 360 h
[14] = tested on: Zea mays; assay: Phytotoxicity against Zea mays (maize) assessed as growth inhibition at 30 g/ha pre-emergence treatment measured after 15 days by crop-selectivity assay; assay type: organism-based; conditions: in vivo, other, 360 h; summary of the method: as §1
[15] = Phytotoxicity against Oryza sativa (rice) assessed as growth inhibition at 30 g/ha pre-emergence treatment measured after 15 days by crop-selectivity assay; assay type: organism-based; conditions: in vivo, read-out: GI
[16] = tested on: Glycine max; assay: Phytotoxicity against Glycine max (soybean) assessed as growth inhibition at 30 g/ha pre-emergence treatment measured after 15 days by crop-selectivity assay; assay type: organism-based; conditions: in vivo, other, 360 h
[17] = tested on: Zea mays; assay: Phytotoxicity against Zea mays (maize) assessed as growth inhibition at 15 g/ha pre-emergence treatment measured after 15 days by crop-selectivity assay; assay type: organism-based; conditions: in vivo, other, 360 h; summary of the method: as §1
[18] = Phytotoxicity against Oryza sativa (rice) assessed as growth inhibition at 15 g/ha pre-emergence treatment measured after 15 days by crop-selectivity assay; assay type: organism-based; conditions: in vivo, read-out: GI
[19] = tested on: Brassica rapa subsp. oleifera; assay: Phytotoxicity against Brassica rapa subsp. oleifera assessed as growth inhibition at 15 g/ha pre-emergence treatment measured after 15 days by crop-selectivity assay; assay type: organism-based; conditions: in vivo, other, 360 h
[20] = tested on: Glycine max; assay: Phytotoxicity against Glycine max (soybean) assessed as growth inhibition at 15 g/ha pre-emergence treatment measured after 15 days by crop-selectivity assay; assay type: organism-based; conditions: in vivo, other, 360 h
[21] = tested on: Gossypium; assay: Phytotoxicity against Gossypium (cotton) assessed as growth inhibition at 15 g/ha pre-emergence treatment measured after 15 days by crop-selectivity assay; assay type: organism-based; conditions: in vivo, other, 360 h
[22] = tested on: Zea mays; assay: Phytotoxicity against Zea mays (maize) assessed as growth inhibition at 7.5 g/ha pre-emergence treatment measured after 15 days by crop-selectivity assay; assay type: organism-based; conditions: in vivo, other, 360 h; summary of the method: as §1
[23] = Phytotoxicity against Gossypium (cotton) assessed as growth inhibition at 30 g/ha post-emergence treatment measured after 15 days by crop-selectivity assay; assay type: organism-based; conditions: in vivo, read-out: GI
[24] = Phytotoxicity against Zea mays (maize) assessed as growth inhibition at 15 g/ha post-emergence treatment measured after 15 days by crop-selectivity assay; assay type: organism-based; conditions: in vivo, read-out: GI; summary of the method: as §1
[25] = Phytotoxicity against Oryza sativa (rice) assessed as growth inhibition at 15 g/ha post-emergence treatment measured after 15 days by crop-selectivity assay; assay type: organism-based; conditions: in vivo, read-out: GI
[26] = Phytotoxicity against Brassica rapa subsp. oleifera assessed as growth inhibition at 15 g/ha post-emergence treatment measured after 15 days by crop-selectivity assay; assay type: organism-based; conditions: in vivo, read-out: GI
[27] = Phytotoxicity against Glycine max (soybean) assessed as growth inhibition at 15 g/ha post-emergence treatment measured after 15 days by crop-selectivity assay; assay type: organism-based; conditions: in vivo, read-out: GI
[28] = Phytotoxicity against Gossypium (cotton) assessed as growth inhibition at 15 g/ha post-emergence treatment measured after 15 days by crop-selectivity assay; assay type: organism-based; conditions: in vivo, read-out: GI
[29] = tested on: Brassica rapa subsp. oleifera; assay: Phytotoxicity against Brassica rapa subsp. oleifera assessed as growth inhibition at 7.5 g/ha pre-emergence treatment measured after 15 days by crop-selectivity assay; assay type: organism-based; conditions: in vivo, other, 360 h
[30] = tested on: Glycine max; assay: Phytotoxicity against Glycine max (soybean) assessed as growth inhibition at 7.5 g/ha pre-emergence treatment measured after 15 days by crop-selectivity assay; assay type: organism-based; conditions: in vivo, other, 360 h
[31] = tested on: Abutilon theophrasti; assay: Herbicidal activity against Abutilon theophrasti (velvetleaf) assessed as weed growth inhibition at post-emergence treatment […]; assay type: functional, organism-based
Summary of the method: (§2)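 Pot-grown plants in the greenhouse, in clay soil (pH 6.5, 1.6% organic matter, 37.3% clay, CEC 12.1 cmol/kg). Compound was made up as a 100 g/L emulsified concentrate (DMF, Tween-80), diluted in water and sprayed at 75 g ai/ha. Pre-emergence spraying was 24 h after sowing; post-emergence at two-leaf (dicots) or one-leaf (monocots) stage. Untreated and DMF controls. Percent growth inhibition scored visually 15 days post-treatment.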

[32] = tested on: Echinochloa crus-galli; assay: Herbicidal activity against Echinochloa crus-galli (barnyard grass) (barnyard grass) assessed as weed growth inhibition at 75 g/ha post-emergence treatment […]; assay type: functional; conditions: read-out: GI; summary of the method: as §2
[33] = tested on: Amaranthus blitum; assay: Herbicidal activity against Amaranthus blitum assessed as weed growth inhibition at 75 g/ha post-emergence treatment […]; assay type: functional; conditions: read-out: GI; summary of the method: as §2
[34] = tested on: Chenopodium album; assay: Herbicidal activity against fat hen Chenopodium album assessed as weed growth inhibition at 75 g/ha post-emergence treatment […]; assay type: functional; conditions: read-out: GI; summary of the method: as §2
[35] = tested on: Setaria viridis; assay: Herbicidal activity against Setaria viridis (green foxtail) assessed as weed growth inhibition at 75 g/ha pre-emergence treatment […]; assay type: functional; conditions: read-out: GI; summary of the method: as §2
[36] = Phytotoxicity against Zea mays (maize) assessed as growth inhibition at 7.5 g/ha post-emergence treatment measured after 15 days by crop-selectivity assay; assay type: organism-based; conditions: in vivo, read-out: GI; summary of the method: as §1
[37] = tested on: Amaranthus blitum; assay: Herbicidal activity against Amaranthus blitum assessed as weed growth inhibition at 75 g/ha pre-emergence treatment […]; assay type: functional; conditions: read-out: GI; summary of the method: as §2
[38] = tested on: Chenopodium album; assay: Herbicidal activity against fat hen Chenopodium album assessed as weed growth inhibition at 75 g/ha pre-emergence treatment […]; assay type: functional; conditions: read-out: GI; summary of the method: as §2
[39] = tested on: Abutilon theophrasti; assay: Herbicidal activity against Abutilon theophrasti (velvetleaf) assessed as weed growth inhibition at 75 g/ha pre-emergence treatment […]; assay type: functional; conditions: read-out: GI; summary of the method: as §2

Structure (SMILES) | inhibition at 360 h [1] [%] | inhibition at 360 h [2] [%] | inhibition at 360 h [3] [%] | inhibition at 360 h [4] [%] | inhibition at 360 h [5] [%] | inhibition at 360 h [6] [%] | inhibition at 360 h [7] [%] | inhibition at 360 h [8] [%] | inhibition at 360 h [9] [%] | growth inhibition (GI) [10] | inhibition at 360 h [11] [%] | inhibition at 360 h [12] [%] | growth inhibition (GI) [13] | growth inhibition (GI) [14] | inhibition at 360 h [15] [%] | growth inhibition (GI) [16] | growth inhibition (GI) [17] | inhibition at 360 h [18] [%] | growth inhibition (GI) [19] | growth inhibition (GI) [20] | further results
C#CCN1C(=O)COc2cc(F)c(N3C(=O)c4ccc(F)cc4C3=O)cc21 | > 10 | > 10 | > 10 | > 10 | > 10 | > 10 | > 10 | > 10 | > 10 | Non-toxic | > 10 | > 10 | Non-toxic | Non-toxic | > 10 | Non-toxic | Non-toxic | 1 | Non-toxic | Non-toxic | growth inhibition (GI) [21]: Non-toxic; growth inhibition (GI) [22]: Non-toxic; inhibition at 360 h [23]: > 10%; inhibition at 360 h [24]: 1%; inhibition at 360 h [25]: > 10%; inhibition at 360 h [26]: > 10%; inhibition at 360 h [27]: > 10%; inhibition at 360 h [28]: > 10%; growth inhibition (GI) [29]: Non-toxic; growth inhibition (GI) [30]: Non-toxic; IC50 [31]: 3.6 g/ha; inhibition of growth at 75 g/ha [32]: > 80%; inhibition of growth at 75 g/ha [33]: > 80%; inhibition of growth at 75 g/ha [34]: > 80%; inhibition of growth at 75 g/ha [35]: > 80%; inhibition at 360 h [36]: 1%; inhibition of growth at 75 g/ha [37]: > 80%; inhibition of growth at 75 g/ha [38]: > 80%; inhibition of growth at 75 g/ha [39]: > 80%
C#CCN1C(=O)COc2cc(F)c(N3C(=O)C4=C(CCCC4)C3=O)cc21 [FLUMIOXAZIN] | > 10 | > 10 | > 10 | > 10 | > 10 | > 10 | > 10 | > 10 | > 10 | Non-toxic | > 10 | > 10 | Non-toxic | Non-toxic | > 10 | Non-toxic | Non-toxic | > 10 | Non-toxic | Non-toxic | growth inhibition (GI) [21]: Non-toxic; growth inhibition (GI) [22]: Non-toxic; inhibition at 360 h [23]: > 10%; inhibition at 360 h [24]: > 10%; inhibition at 360 h [25]: > 10%; inhibition at 360 h [26]: > 10%; inhibition at 360 h [27]: > 10%; inhibition at 360 h [28]: > 10%; growth inhibition (GI) [29]: Non-toxic; growth inhibition (GI) [30]: Non-toxic; IC50 [31]: 1 g/ha; inhibition of growth at 75 g/ha [32]: > 80%; inhibition of growth at 75 g/ha [33]: > 80%; inhibition of growth at 75 g/ha [34]: > 80%; inhibition of growth at 75 g/ha [35]: > 80%; inhibition at 360 h [36]: > 10%; inhibition of growth at 75 g/ha [37]: > 80%; inhibition of growth at 75 g/ha [38]: > 80%; inhibition of growth at 75 g/ha [39]: > 80%
